Measured values reported in ChEMBL document CHEMBL4368872, “Synthesis and anticonvulsant activity of phenoxyacetyl derivatives of amines, including aminoalkanols and amino acids” (Medchemcomm, 2018).
Calls of active or inactive are those of the source. The calls are words filed in the database; no cut-off is given here.

How the values were obtained:
[1] = system: Mus musculus; assay: Anticonvulsant activity in CF-1 mouse model of maximal electroshock-induced seizure assessed as suppression of tonic hind limb extension at 30 mg/kg, ip measured at 0.5 hrs post dose; format: functional, organism-based
Outline: (§1)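 Mice dosed i.p. and given maximal electroshock at 50 mA. Read-out is protection, reported as number protected / number tested at 0.25, 0.5, 1 and 4 h after dosing.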

[2] = system: Salmonella typhimurium; assay: Antimutagenic activity against Salmonella typhimurium TA1535 assessed as inhibition of NaN3-induced mutation at 250 ug/plate preincubated for 30 mins followed by top agar addition and measured after 48 hrs in presence of liver S9 fraction by Ames test relative to control; format: organism-based; details: salmonella enterica subsp. enterica serovar typhimurium, s9, 48 h
[3] = system: Salmonella typhimurium; assay: Antimutagenic activity against Salmonella typhimurium TA1535 assessed as inhibition of NaN3-induced mutation at 500 ug/plate preincubated for 30 mins followed by top agar addition and measured after 48 hrs in presence of liver S9 fraction by Ames test relative to control; format: organism-based; details: salmonella enterica subsp. enterica serovar typhimurium, s9, 48 h
[4] = system: Mus musculus; assay: Anticonvulsant activity in CF-1 mouse model of subcutaneous pentylenetetrazole-induced seizure assessed as reduction in convulsions at 30 mg/kg, ip measured at 4 hrs post dose; format: functional, organism-based
Outline: (§2)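 Mice dosed i.p., then given pentylenetetrazole 85 mg/kg in 0.9% NaCl s.c. into the posterior midline of the neck. Seizures watched for at least 30 min. Scored as protected / tested at 0.5 and 4 h.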

[5] = system: Mus musculus; assay: Anticonvulsant activity in CF-1 mouse model of subcutaneous pentylenetetrazole-induced seizure assessed as reduction in convulsions at 300 mg/kg, ip measured at 4 hrs post dose; format: functional, organism-based; outline: as §2
[6] = system: Salmonella typhimurium; assay: Antimutagenic activity against Salmonella typhimurium TA1535 assessed as inhibition of NaN3-induced mutation at 100 ug/plate preincubated for 30 mins followed by top agar addition and measured after 48 hrs in presence of liver S9 fraction by Ames test relative to control; format: organism-based; details: salmonella enterica subsp. enterica serovar typhimurium, s9, 48 h
[7] = system: Mus musculus; assay: Anticonvulsant activity in CF-1 mouse model of maximal electroshock-induced seizure assessed as suppression of tonic hind limb extension at 30 mg/kg, ip measured at 4 hrs post dose; format: functional, organism-based; outline: as §1
[8] = system: Mus musculus; assay: Anticonvulsant activity in CF-1 mouse model of maximal electroshock-induced seizure assessed as suppression of tonic hind limb extension at 300 mg/kg, ip measured at 4 hrs post dose; format: functional, organism-based; outline: as §1
[9] = Neurotoxicity in CF-1 mouse at 300 mg/kg, ip measured after 4 hrs by rotarod test; format: toxicity, organism-based; details: in vivo
Outline: (§3)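 Mice dosed i.p. were placed on a 1 in. knurled rod turning at 6 rpm. Toxicity was scored as failure to keep balance for at least 1 min, i.e. falling off three or more times. Results are reported as animals showing toxicity / animals tested at each time point.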

[10] = Neurotoxicity in CF-1 mouse at 30 mg/kg, ip measured after 4 hrs by rotarod test; format: toxicity, organism-based; details: in vivo; outline: as §3
[11] = system: Mus musculus; assay: Anticonvulsant activity in CF-1 mouse model of subcutaneous pentylenetetrazole-induced seizure assessed as reduction in convulsions at 30 mg/kg, ip measured at 0.5 hrs post dose; format: functional, organism-based; outline: as §2
[12] = Mutagenicity in Salmonella typhimurium TA1535 assessed as mutagenicity index at 50 to 500 ug/plate preincubated for 30 mins followed by top agar addition and measured after 48 hrs in presence of liver S9 fraction by Ames test; format: toxicity, subcellular; details: salmonella enterica subsp. enterica serovar typhimurium, s9, 48 h
Outline: (§4)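 Ames plate incorporation in S. typhimurium TA100 or TA1535, with or without S9. Overnight culture, compound in DMSO (50–500 µg per plate) and buffer or S9 mix preincubated 30 min at 37 °C, then top agar on glucose minimal agar. Incubated 48 h at 37 °C, revertants counted in triplicate. Vehicle negative control; NaN3 (−S9) and 2AA (+S9) positive controls. MI = revertants with compound / negative-control revertants; MI ≥ 2 with dose-response counts as positive.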

[13] = system: Salmonella typhimurium; assay: Antimutagenic activity against Salmonella typhimurium TA100 assessed as inhibition of NaN3-induced mutation at 100 ug/plate preincubated for 30 mins followed by top agar addition and measured after 48 hrs in presence of liver S9 fraction by Ames test relative to control; format: organism-based; details: salmonella enterica subsp. enterica serovar typhimurium, s9, 48 h
[14] = system: Mus musculus; assay: Anticonvulsant activity in CF-1 mouse model of maximal electroshock-induced seizure assessed as suppression of tonic hind limb extension at 100 mg/kg, ip measured at 0.5 hrs post dose; format: functional, organism-based; outline: as §1
[15] = system: Mus musculus; assay: Anticonvulsant activity in CF-1 mouse model of maximal electroshock-induced seizure assessed as suppression of tonic hind limb extension at 300 mg/kg, ip measured at 0.5 hrs post dose; format: functional, organism-based; outline: as §1
[16] = system: Mus musculus; assay: Anticonvulsant activity in CF-1 mouse model of maximal electroshock-induced seizure assessed as suppression of tonic hind limb extension at 100 mg/kg, ip measured at 4 hrs post dose; format: functional, organism-based; outline: as §1
[17] = Mutagenicity in Salmonella typhimurium TA100 assessed as mutagenicity index at 50 to 500 ug/plate preincubated for 30 mins followed by top agar addition and measured after 48 hrs in presence of liver S9 fraction by Ames test; format: toxicity, subcellular; details: salmonella enterica subsp. enterica serovar typhimurium, s9, 48 h; outline: as §4
[18] = Mutagenicity in Salmonella typhimurium TA1535 assessed as mutagenicity index at 50 to 500 ug/plate preincubated for 30 mins followed by top agar addition and measured after 48 hrs in absence of liver S9 fraction by Ames test; format: toxicity; details: salmonella enterica subsp. enterica serovar typhimurium, s9, 48 h; outline: as §4
[19] = Neurotoxicity in CF-1 mouse at 30 mg/kg, ip measured after 0.5 hrs by rotarod test; format: toxicity, organism-based; details: in vivo; outline: as §3
[20] = system: Salmonella typhimurium; assay: Antimutagenic activity against Salmonella typhimurium TA100 assessed as inhibition of NaN3-induced mutation at 50 ug/plate preincubated for 30 mins followed by top agar addition and measured after 48 hrs in presence of liver S9 fraction by Ames test relative to control; format: organism-based; details: salmonella enterica subsp. enterica serovar typhimurium, s9, 48 h
[21] = system: Mus musculus; assay: Anticonvulsant activity in CF-1 mouse model of subcutaneous pentylenetetrazole-induced seizure assessed as reduction in convulsions at 100 mg/kg, ip measured at 4 hrs post dose; format: functional, organism-based; outline: as §2
[22] = system: Salmonella typhimurium; assay: Antimutagenic activity against Salmonella typhimurium TA100 assessed as inhibition of NaN3-induced mutation at 500 ug/plate preincubated for 30 mins followed by top agar addition and measured after 48 hrs in presence of liver S9 fraction by Ames test relative to control; format: organism-based; details: salmonella enterica subsp. enterica serovar typhimurium, s9, 48 h
[23] = Neurotoxicity in CF-1 mouse at 100 mg/kg, ip measured after 4 hrs by rotarod test; format: toxicity, organism-based; details: in vivo; outline: as §3
[24] = system: Salmonella typhimurium; assay: Antimutagenic activity against Salmonella typhimurium TA1535 assessed as inhibition of NaN3-induced mutation at 50 ug/plate preincubated for 30 mins followed by top agar addition and measured after 48 hrs in presence of liver S9 fraction by Ames test relative to control; format: organism-based; details: salmonella enterica subsp. enterica serovar typhimurium, s9, 48 h
[25] = system: Mus musculus; assay: Anticonvulsant activity in CF-1 mouse model of subcutaneous pentylenetetrazole-induced seizure assessed as reduction in convulsions at 100 mg/kg, ip measured at 0.5 hrs post dose; format: functional, organism-based; outline: as §2
[26] = Mutagenicity in Salmonella typhimurium TA100 assessed as mutagenicity index at 50 to 500 ug/plate preincubated for 30 mins followed by top agar addition and measured after 48 hrs in absence of liver S9 fraction by Ames test; format: toxicity; details: salmonella enterica subsp. enterica serovar typhimurium, s9, 48 h; outline: as §4
[27] = Neurotoxicity in CF-1 mouse at 300 mg/kg, ip measured after 0.5 hrs by rotarod test; format: toxicity, organism-based; details: in vivo; outline: as §3
[28] = system: Salmonella typhimurium; assay: Antimutagenic activity against Salmonella typhimurium TA100 assessed as inhibition of NaN3-induced mutation at 250 ug/plate preincubated for 30 mins followed by top agar addition and measured after 48 hrs in presence of liver S9 fraction by Ames test relative to control; format: organism-based; details: salmonella enterica subsp. enterica serovar typhimurium, s9, 48 h
[29] = system: Mus musculus; assay: Anticonvulsant activity in CF-1 mouse model of subcutaneous pentylenetetrazole-induced seizure assessed as reduction in convulsions at 300 mg/kg, ip measured at 0.5 hrs post dose; format: functional, organism-based; outline: as §2
[30] = Neurotoxicity in CF-1 mouse at 100 mg/kg, ip measured after 0.5 hrs by rotarod test; format: toxicity, organism-based; details: in vivo; outline: as §3
[31] = system: Mus musculus; assay: Anticonvulsant activity in CF-1 mouse model of maximal electroshock-induced seizure assessed as suppression of tonic hind limb extension at 100 mg/kg, ip measured at 0.25 hrs post dose; format: functional, organism-based; outline: as §1
[32] = system: Mus musculus; assay: Anticonvulsant activity in CF-1 mouse model of maximal electroshock-induced seizure assessed as suppression of tonic hind limb extension at 100 mg/kg, ip measured at 1 hr post dose; format: functional, organism-based; outline: as §1
[33] = Neurotoxicity in CF-1 mouse at 100 mg/kg, ip measured after 1 hr by rotarod test; format: toxicity, organism-based; details: in vivo; outline: as §3
[34] = Neurotoxicity in CF-1 mouse at 100 mg/kg, ip measured after 0.25 hrs by rotarod test; format: toxicity, organism-based; details: in vivo; outline: as §3

| Compound | Activity [1] | Activity [4] | Activity [5] | Activity [7] | Activity [8] | Activity [9] | Activity [10] | Activity [11] | Activity [14] | Activity [15] | Activity [16] | Activity [19] | Activity [21] | Activity [23] | Activity [25] | Activity [27] | Activity [29] | Activity [31] | Activity [32] | Activity [34] | other results |
| --- | --- | --- | --- | --- | --- | --- | --- | --- | --- | --- | --- | --- | --- | --- | --- | --- | --- | --- | --- | --- | --- |
| Cc1cccc(C)c1OCC(=O)NCC(O)c1ccccc1 (stereo unspecified) | inactive | inactive | inactive | inactive | inactive | Non-Toxic | Non-Toxic | inactive | inactive | inactive | inactive | Non-Toxic | inactive | Non-Toxic | inactive | Non-Toxic | inactive | – | – | – | inhibition (INH) [2]: 35%; inhibition (INH) [3]: 13%; inhibition (INH) [6]: 45%; Activity index [12]: 0.7 to 1.7; inhibition (INH) [13]: 45%; Activity index [17]: 0.7 to 1.7; Activity index [18]: 0.7 to 1.7; inhibition (INH) [20]: 17%; inhibition (INH) [22]: 41%; inhibition (INH) [24]: 58%; Activity index [26]: 0.7 to 1.7; inhibition (INH) [28]: 51% |
| CCC(NC(=O)COc1c(C)cc(C)cc1C)C(N)=O (stereo unspecified) | inactive | inactive | inactive | inactive | inactive | Non-Toxic | Non-Toxic | inactive | inactive | Active | inactive | Non-Toxic | inactive | Non-Toxic | inactive | – | inactive | inactive | inactive | Non-Toxic | Activity [30]: Non-Toxic; Activity [33]: Non-Toxic |
| Cc1cccc(C)c1OCC(=O)N[C@H](C)C(N)=O | inactive | – | inactive | inactive | inactive | Non-Toxic | Non-Toxic | inactive | inactive | Active | inactive | Non-Toxic | inactive | Non-Toxic | inactive | – | inactive | inactive | inactive | Non-Toxic | – |
| CCC(CO)NC(=O)COc1c(C)cc(C)cc1C (stereo unspecified) | inactive | inactive | inactive | inactive | inactive | Non-Toxic | Non-Toxic | inactive | inactive | Active | inactive | Non-Toxic | inactive | Non-Toxic | inactive | – | inactive | inactive | inactive | Non-Toxic | Activity [33]: Non-Toxic |
| Cc1cccc(C)c1OCC(=O)N[C@@H](C)C(=O)O | inactive | inactive | inactive | inactive | inactive | Non-Toxic | Non-Toxic | inactive | inactive | inactive | inactive | Non-Toxic | inactive | Non-Toxic | inactive | Non-Toxic | inactive | – | – | – | Activity [30]: Non-Toxic |
